Data reported in ChEMBL document CHEMBL1671788, “Discovery, synthesis, and structure-activity relationship development of a series of N-(4-acetamido)phenylpicolinamides as positive allosteric modulators of metabotropic glutamate receptor 4 (mGlu(4)) with CNS exposure in rats” (J Med Chem, 2011).
Calls of active or inactive are those of the source. The calls are words filed in the database; no cut-off is given here.

Tests used:
[1] = AUC in Sprague-Dawley rat plasma at 10 mg/kg, sc; assay type: ADME, organism-based; design: dose 10 mg/kg, route subcutaneous
[2] = in vivo; conditions: Sprague-Dawley, rat, brain/plasma, iv, 1 mg/kg
[3] = molecular target: Metabotropic glutamate receptor 2 (Rattus norvegicus) (UniProt P31421); assay: Positive allosteric modulation in rat mGluR2 receptor expressed in HEK293 cells assessed as effect on thallium flux at 10 uM relative to glutamate; assay type: cell-based
Method in brief: (§1)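 HEK-293 cells co-expressing the rat receptor and GIRK channels, plated at 15,000 cells/well overnight, then loaded with BTC-AM (1.7 µM) for 1 h at room temperature. Vehicle or compound at 10 µM final was added, and 2.5 min later a full glutamate concentration-response was given in thallium-containing buffer. Thallium flux was read by fluorescence and the leftward or rightward shift of the glutamate curve recorded.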

[4] = Cmax in Sprague-Dawley rat brain at 10 mg/kg, sc; assay type: ADME, organism-based; design: dose 10 mg/kg, route subcutaneous
Method in brief: (§2)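 Rats dosed subcutaneously at 10 mg/kg as a 10% tween 80 microsuspension. […] In vivo samples were quantified by LC/MS/MS (ESI, positive-mode MRM) after gradient elution on a C18 column.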

[5] = molecular target: Metabotropic glutamate receptor 1 (Rattus norvegicus) (UniProt P23385); assay: Positive allosteric modulation in rat mGluR1 receptor expressed in HEK293 cells assessed as effect on calcium mobilization at 10 uM relative to glutamate
[6] = Plasma protein binding in Sprague-Dawley rat; assay type: ADME, cell-free; conditions: read-out: PPB
Method in brief: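 Equilibrium dialysis of compound spiked into rat plasma against 25 mM phosphate buffer, pH 7.4. Dialysis ran 4 h at 37 °C with shaking. Both chambers were matrix-matched, extracted with cold acetonitrile and quantified by LC/MS/MS. Triplicate within one plate.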

[7] = molecular target: Metabotropic glutamate receptor 4 (Rattus norvegicus, UniProt P31423); assay: Positive allosteric modulation of rat mGluR4 expressed in CHO cells coexpressing Gqi5 assessed as calcium mobilization; assay type: functional, cell-based; conditions: read-out: EC50
[8] = molecular target: Cytochrome P450 3A4 (Homo sapiens, UniProt P08684); assay: Inhibition of human CYP3A4
Method in brief: (§3)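 Human liver microsomes (final 0.1 mg/mL) in 0.1 M potassium phosphate, pH 7.4, with a probe cocktail: phenacetin 10 µM (1A2), diclofenac 5 µM (2C9), dextromethorphan 5 µM (2D6) and midazolam 2 µM (3A4). Compound at 100 nM–30 µM final, in duplicate, preincubated 15 min at 37 °C. NADPH (1 mM) reaction ran 8 min, was quenched with cold acetonitrile, and read by LC/MS/MS (MRM). IC50 determined.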

[9] = in vivo; conditions: Sprague-Dawley, rat, sc, 10 mg/kg
[10] = molecular target: Cytochrome P450 2D6 (Homo sapiens, UniProt P10635); assay: Inhibition of human CYP2D6; method in brief: as §3
[11] = molecular target: Metabotropic glutamate receptor 3 (Rattus norvegicus) (UniProt P31422); assay: Positive allosteric modulation in rat mGluR3 receptor expressed in HEK293 cells assessed as effect on thallium flux at 10 uM relative to glutamate; assay type: cell-based; method in brief: as §1
[12] = molecular target: Metabotropic glutamate receptor 4 (Rattus norvegicus) (UniProt P31423); assay: Positive allosteric modulation of rat mGluR4 expressed in CHO cells coexpressing Gqi5 assessed as calcium mobilization relative to PHCCC; assay type: functional, cell-based
[13] = system: Plasma; assay: Cmax in Sprague-Dawley rat plasma at 10 mg/kg, sc; assay type: ADME, organism-based; design: dose 10 mg/kg, route subcutaneous; conditions: in vivo; method in brief: as §2
[14] = molecular target: Metabotropic glutamate receptor 4 (Homo sapiens, UniProt Q14833); assay: Positive allosteric modulation of human mGluR4 expressed in CHO cells coexpressing Gqi5 assessed as calcium mobilization relative to PHCCC; assay type: functional, cell-based
Method in brief: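 CHO cells stably expressing human mGlu4 with Gqi5 were plated at 30,000 cells/well and grown overnight. Cells were loaded with 1 µM Fluo-4 AM for 45 min at 37 °C in HBSS/HEPES/2.5 mM probenecid buffer. […] Ca2+ fluorescence was read (ex 470, em 540 nm). Curves were fitted with a four-parameter logistic; ≥3 independent runs in triplicate.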

[15] = molecular target: Metabotropic glutamate receptor 6 (Rattus norvegicus) (UniProt P35349); assay: Positive allosteric modulation in rat mGluR6 receptor expressed in HEK293 cells assessed as effect on thallium flux at 10 uM relative to glutamate; assay type: cell-based
[16] = molecular target: Cytochrome P450 2C9 (Homo sapiens, UniProt P11712); assay: Inhibition of human CYP2C9; method in brief: as §3
[17] = molecular target: T1, Cytochrome P450 1A2 (Homo sapiens, UniProt P05177); assay: Inhibition of human CYP1A2; method in brief: as §3
T1 sequence (P05177 whole entry): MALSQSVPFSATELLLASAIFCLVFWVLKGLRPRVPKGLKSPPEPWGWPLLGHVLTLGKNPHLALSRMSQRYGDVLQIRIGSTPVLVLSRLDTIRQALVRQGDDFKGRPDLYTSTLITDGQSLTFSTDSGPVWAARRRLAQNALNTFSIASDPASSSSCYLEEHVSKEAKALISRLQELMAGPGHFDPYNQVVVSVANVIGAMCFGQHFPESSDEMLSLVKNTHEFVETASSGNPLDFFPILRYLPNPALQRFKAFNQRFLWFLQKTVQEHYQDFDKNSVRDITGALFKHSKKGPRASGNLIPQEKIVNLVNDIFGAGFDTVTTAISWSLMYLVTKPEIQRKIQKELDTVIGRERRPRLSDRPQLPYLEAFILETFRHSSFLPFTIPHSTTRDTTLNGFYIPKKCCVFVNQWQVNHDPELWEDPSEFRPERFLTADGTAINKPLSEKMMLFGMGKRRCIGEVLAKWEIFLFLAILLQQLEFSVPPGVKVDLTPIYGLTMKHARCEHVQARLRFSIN

[18] = system: Plasma; assay: AUC in Sprague-Dawley rat brain at 10 mg/kg, sc; assay type: ADME, organism-based; design: dose 10 mg/kg, route subcutaneous; conditions: in vivo
[19] = molecular target: Metabotropic glutamate receptor 5 (Rattus norvegicus) (UniProt P31424); assay: Positive allosteric modulation in rat mGluR5 receptor expressed in HEK293 cells assessed as effect on calcium mobilization at 10 uM relative to glutamate

Metabotropic glutamate receptor 4 (Homo sapiens, UniProt Q14833), sequence (Q14833 whole entry): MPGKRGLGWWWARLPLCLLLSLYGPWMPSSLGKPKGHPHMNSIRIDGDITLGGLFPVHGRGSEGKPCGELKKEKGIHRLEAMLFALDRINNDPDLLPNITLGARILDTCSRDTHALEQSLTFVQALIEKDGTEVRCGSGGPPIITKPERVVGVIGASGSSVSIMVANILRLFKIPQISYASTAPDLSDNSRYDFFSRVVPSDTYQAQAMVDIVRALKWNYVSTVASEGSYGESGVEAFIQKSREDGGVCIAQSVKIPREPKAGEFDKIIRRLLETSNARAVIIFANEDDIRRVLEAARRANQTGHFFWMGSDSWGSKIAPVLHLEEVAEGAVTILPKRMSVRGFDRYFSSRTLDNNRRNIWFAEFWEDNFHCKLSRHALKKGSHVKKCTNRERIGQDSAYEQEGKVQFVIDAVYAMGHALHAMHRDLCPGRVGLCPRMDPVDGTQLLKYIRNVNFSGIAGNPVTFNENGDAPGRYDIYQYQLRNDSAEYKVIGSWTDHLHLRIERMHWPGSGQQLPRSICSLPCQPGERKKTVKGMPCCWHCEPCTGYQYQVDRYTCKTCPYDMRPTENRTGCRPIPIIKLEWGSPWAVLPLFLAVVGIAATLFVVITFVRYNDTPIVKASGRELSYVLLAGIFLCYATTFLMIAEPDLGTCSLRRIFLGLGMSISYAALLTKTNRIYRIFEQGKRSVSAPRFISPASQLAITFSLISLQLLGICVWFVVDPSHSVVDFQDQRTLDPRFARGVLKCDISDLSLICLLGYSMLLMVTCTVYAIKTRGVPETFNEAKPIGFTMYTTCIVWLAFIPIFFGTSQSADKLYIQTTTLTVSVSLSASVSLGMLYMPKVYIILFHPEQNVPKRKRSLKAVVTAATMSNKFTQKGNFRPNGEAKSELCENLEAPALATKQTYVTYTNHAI
Metabotropic glutamate receptor 3 (Rattus norvegicus), sequence (P31422 23-879 limits assumed): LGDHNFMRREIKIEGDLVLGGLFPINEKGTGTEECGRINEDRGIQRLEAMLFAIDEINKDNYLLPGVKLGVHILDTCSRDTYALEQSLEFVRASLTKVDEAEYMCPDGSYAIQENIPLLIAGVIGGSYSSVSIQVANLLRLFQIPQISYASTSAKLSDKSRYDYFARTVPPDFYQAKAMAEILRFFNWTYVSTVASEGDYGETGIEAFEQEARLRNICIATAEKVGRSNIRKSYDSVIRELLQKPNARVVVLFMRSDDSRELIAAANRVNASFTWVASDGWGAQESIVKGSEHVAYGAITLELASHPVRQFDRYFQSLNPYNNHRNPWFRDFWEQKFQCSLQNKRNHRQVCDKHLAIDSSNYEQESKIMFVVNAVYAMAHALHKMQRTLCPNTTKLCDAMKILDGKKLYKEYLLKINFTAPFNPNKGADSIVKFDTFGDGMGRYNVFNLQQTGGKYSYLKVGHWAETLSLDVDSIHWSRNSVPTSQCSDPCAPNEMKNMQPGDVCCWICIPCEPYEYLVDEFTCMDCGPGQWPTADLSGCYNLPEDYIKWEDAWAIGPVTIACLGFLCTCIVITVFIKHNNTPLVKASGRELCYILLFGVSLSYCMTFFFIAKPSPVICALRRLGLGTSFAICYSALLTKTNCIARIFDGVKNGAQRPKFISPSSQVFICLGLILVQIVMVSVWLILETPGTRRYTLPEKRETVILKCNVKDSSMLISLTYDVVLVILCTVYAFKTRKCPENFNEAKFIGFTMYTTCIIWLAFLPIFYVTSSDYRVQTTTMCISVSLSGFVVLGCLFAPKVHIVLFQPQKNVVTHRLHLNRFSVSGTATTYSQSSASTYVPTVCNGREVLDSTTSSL
Cytochrome P450 3A4, sequence (P08684 whole entry): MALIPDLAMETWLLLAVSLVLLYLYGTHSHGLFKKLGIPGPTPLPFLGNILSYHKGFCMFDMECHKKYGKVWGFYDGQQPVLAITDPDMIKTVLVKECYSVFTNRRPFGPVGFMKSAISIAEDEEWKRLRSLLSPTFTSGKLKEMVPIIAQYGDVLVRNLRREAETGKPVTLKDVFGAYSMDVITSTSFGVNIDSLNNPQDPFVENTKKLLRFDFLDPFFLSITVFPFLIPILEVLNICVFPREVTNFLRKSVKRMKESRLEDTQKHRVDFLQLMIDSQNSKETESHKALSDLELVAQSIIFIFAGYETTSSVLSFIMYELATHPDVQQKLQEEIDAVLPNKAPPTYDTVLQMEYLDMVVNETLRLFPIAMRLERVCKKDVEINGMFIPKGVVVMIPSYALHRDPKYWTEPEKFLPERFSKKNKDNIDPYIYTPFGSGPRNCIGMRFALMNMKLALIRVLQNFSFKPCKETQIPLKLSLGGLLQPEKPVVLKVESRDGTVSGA
Cytochrome P450 2D6, sequence (P10635 whole entry): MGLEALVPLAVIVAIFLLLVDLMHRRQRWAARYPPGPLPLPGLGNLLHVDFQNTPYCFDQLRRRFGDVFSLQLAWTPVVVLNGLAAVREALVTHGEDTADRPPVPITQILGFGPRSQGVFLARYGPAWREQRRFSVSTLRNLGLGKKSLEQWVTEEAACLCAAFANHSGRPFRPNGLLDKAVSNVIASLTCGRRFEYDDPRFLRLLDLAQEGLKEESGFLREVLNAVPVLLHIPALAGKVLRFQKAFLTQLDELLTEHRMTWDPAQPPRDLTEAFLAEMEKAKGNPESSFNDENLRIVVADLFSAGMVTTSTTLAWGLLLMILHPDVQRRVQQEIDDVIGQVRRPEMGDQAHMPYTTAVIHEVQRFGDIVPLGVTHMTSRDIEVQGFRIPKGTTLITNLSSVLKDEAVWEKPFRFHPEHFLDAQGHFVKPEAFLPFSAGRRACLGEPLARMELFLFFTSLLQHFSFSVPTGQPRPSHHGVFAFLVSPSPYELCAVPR
Metabotropic glutamate receptor 1 (Rattus norvegicus), sequence (P23385 19-1199 limits assumed): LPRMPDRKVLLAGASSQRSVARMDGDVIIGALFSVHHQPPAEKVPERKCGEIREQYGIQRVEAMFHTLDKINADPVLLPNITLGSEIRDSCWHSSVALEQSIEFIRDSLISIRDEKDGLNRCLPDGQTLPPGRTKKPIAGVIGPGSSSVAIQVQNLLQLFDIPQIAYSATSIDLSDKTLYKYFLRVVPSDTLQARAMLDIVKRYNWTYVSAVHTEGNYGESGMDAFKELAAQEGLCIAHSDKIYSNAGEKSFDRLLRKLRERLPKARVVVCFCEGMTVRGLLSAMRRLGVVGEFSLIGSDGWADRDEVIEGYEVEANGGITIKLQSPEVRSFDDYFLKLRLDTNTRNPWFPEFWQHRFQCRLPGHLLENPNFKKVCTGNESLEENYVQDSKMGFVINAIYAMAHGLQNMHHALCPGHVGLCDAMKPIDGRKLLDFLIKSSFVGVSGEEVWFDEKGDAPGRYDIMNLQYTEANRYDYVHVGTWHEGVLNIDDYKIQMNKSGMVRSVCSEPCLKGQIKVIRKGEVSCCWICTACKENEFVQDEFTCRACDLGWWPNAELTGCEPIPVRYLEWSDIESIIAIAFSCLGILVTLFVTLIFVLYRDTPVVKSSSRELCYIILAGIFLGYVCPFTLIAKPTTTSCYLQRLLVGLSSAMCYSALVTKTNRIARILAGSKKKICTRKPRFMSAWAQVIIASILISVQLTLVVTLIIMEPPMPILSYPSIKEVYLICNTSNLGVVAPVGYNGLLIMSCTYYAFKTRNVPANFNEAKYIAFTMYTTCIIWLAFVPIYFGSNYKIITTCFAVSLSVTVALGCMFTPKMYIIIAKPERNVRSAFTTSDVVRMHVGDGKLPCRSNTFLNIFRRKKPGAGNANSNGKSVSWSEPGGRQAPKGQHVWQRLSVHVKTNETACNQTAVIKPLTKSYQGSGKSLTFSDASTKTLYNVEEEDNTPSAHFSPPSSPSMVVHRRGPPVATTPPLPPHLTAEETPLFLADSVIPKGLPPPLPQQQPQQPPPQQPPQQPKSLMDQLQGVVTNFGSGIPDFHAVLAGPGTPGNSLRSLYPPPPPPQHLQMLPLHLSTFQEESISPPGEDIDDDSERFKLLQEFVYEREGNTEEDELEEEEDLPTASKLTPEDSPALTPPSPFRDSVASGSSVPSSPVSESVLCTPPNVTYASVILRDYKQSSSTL
Metabotropic glutamate receptor 6 (Rattus norvegicus), sequence (P35349 whole entry): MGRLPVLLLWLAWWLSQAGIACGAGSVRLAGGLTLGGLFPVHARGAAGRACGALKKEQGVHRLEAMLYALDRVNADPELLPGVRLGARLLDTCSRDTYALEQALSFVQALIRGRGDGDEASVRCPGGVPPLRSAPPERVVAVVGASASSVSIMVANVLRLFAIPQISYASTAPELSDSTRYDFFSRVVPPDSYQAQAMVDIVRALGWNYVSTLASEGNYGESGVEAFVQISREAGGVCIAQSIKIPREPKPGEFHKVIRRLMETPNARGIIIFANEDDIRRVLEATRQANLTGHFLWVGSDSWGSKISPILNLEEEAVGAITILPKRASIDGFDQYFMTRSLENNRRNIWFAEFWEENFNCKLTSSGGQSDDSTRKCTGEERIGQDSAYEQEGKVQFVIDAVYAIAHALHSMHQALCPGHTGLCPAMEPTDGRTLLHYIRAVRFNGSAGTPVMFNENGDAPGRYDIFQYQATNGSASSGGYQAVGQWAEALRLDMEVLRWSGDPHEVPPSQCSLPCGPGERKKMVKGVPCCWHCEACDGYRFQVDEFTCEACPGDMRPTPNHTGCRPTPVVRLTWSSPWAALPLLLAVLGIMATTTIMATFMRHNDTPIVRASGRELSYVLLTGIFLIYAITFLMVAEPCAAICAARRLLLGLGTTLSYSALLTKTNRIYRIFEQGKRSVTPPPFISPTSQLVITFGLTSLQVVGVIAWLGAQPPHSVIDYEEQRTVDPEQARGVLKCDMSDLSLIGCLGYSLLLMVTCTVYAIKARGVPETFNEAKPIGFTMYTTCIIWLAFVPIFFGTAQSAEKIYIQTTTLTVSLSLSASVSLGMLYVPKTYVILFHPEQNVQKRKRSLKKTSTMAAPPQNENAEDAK

## O=C(Nc1ccc(NC(=O)c2ccccc2Cl)c(Cl)c1)c1ccccn1
[1]
  AUC(0-t): 658 ng·h/mL
[2]
  Kp: 1.04
[3]
  Activity: inactive
[4]
  Cmax: 163 ng/g
[5]
  Activity: inactive
[6]
  fraction unbound: < 0.005
[7]
  EC50: 570 nM
[8]
  INH: > 30 µM
[9]
  Tmax: 30 min
[10]
  INH: 13.1 µM
[11]
  Activity: inactive
[12]
  Activity: 128%
[13]
  Cmax: 198.1 ng/mL
[14]
  Activity: 77.9%
[15]
  Activity: inactive
[16]
  INH: 11.8 µM
[17]
  INH: > 30 µM
[18]
  AUC: 681 ng·h/g
[19]
  Activity: inactive
